{"data": "Published values pooled from the literature", "observed": "metabolic stability", "species": "human", "note": "Each line is one published result; the experiments were not run side by side."}
{"SMILES": "CCCN(CCC)CCOc1ccc2c(=O)c3c([nH]c2c1)CCCC3", "test system": "liver microsomes", "setting": "1 µM, pH 7.4", "half-life [min]": "> 60"}
{"SMILES": "CCN(CC)CCNC(=O)c1c(C)[nH]c(/C=C2\\C(=O)Nc3ccc(F)cc32)c1C", "test system": "liver microsomes", "setting": "1 µM", "half-life [min]": 24.3}
{"SMILES": "CCCCCCCCCCCCCCCC(=O)NCCOC(=O)C[C@@H](CN)CC(C)C", "test system": "liver microsomes", "setting": "1 µM, pH 7.4", "half-life [min]": 60.3}
{"SMILES": "O=c1c2cc(Cl)ncc2[nH]c(=S)n1Cc1cccnc1", "test system": "liver microsomes", "setting": "1 µM, pH 7.4", "half-life [min]": "> 186"}
{"SMILES": "O=c1c2c([nH]c3cc(Nc4ccc(OC(F)(F)F)cc4)ccc13)CCCC2", "test system": "liver microsomes", "setting": "1 µM, pH 7.4", "half-life [min]": 20.7}
{"SMILES": "Cc1ccc2[nH]c(=S)n(Cc3cccnc3)c(=O)c2c1", "test system": "liver microsomes", "setting": "1 µM, pH 7.4", "half-life [min]": 10.6}
{"SMILES": "Cc1[nH]c(C)c(S(=O)(=O)Nc2ccc(C(F)(F)F)c(Cl)c2)c1C(=O)N1CCC(F)(F)C1", "test system": "liver microsomes", "half-life [min]": 10.2}
{"SMILES": "O=c1c2c([nH]c3cc(OC(F)(F)F)ccc13)CCCC2", "test system": "liver microsomes", "setting": "1 µM, pH 7.4", "half-life [min]": 8.01}
{"SMILES": "CC(C)NCC(O)COc1cccc2ccccc12 (racemic)", "test system": "liver microsomes", "setting": "2 µM, pH 7.4", "half-life [min]": 68.2}
{"SMILES": "O=c1c2c([nH]c3ccc(F)c(Oc4ccc(OC(F)(F)F)cc4)c13)CCCC2", "test system": "liver microsomes", "setting": "1 µM, pH 7.4", "half-life [min]": 14.9}
{"SMILES": "NC(=NCCC[C@@H](C(=O)NCc1ccccc1)n1cc(-c2ccc(-c3ccccc3)cc2)nn1)c1ccc([N+](=O)[O-])o1", "test system": "liver microsomes", "half-life [min]": 29}
{"SMILES": "COc1ccc(Cn2cc(CO[C@@H]3O[C@H]4[C@H](OC[C@H]4O)[C@H]3O)nn2)cc1", "test system": "liver microsomes", "half-life [min]": 120}
{"SMILES": "Cc1ncsc1-c1ccc([C@H](CC(=O)N2CCN(c3ccc(C#Cc4ccc(C(=O)N5CCC(n6cc(-c7ccc8c(c7)CCN8C(=O)Cc7cccc(OC(F)(F)F)c7)c7c(N)ncnc76)CC5)cc4)cn3)CC2)NC(=O)[C@@H]2C[C@@H](O)CN2C(=O)[C@@H](NC(=O)C2(F)CC2)C(C)(C)C)cc1", "test system": "hepatocytes", "setting": "1 µM", "half-life [min]": "> 120"}
{"SMILES": "Nc1nnc(-c2ccccc2O)cc1N1CCN(Cc2ccc(N3CCN(CCOc4cccc5c4C(=O)N(C4CCC(=O)NC4=O)C5=O)CC3)c(F)c2)CC1 (stereo not drawn)", "test system": "liver microsomes", "setting": "1 mM", "half-life [min]": 35}
{"SMILES": "CCN(CC)CCNC(=O)c1c(C)[nH]c(/C=C2\\C(=O)Nc3ccc(F)cc32)c1C", "test system": "liver microsomes", "setting": "1 µM, pH 7.4", "half-life [min]": 1630}
{"SMILES": "O=c1c2c([nH]c3cccc(Oc4ccc(OC(F)(F)F)cc4)c13)CCCC2", "test system": "liver microsomes", "setting": "1 µM, pH 7.4", "half-life [min]": 12.7}
{"SMILES": "OCc1ccc(-c2nn(Cc3ccccc3)c3ccccc23)o1", "test system": "liver microsomes", "half-life [min]": 7}
{"SMILES": "O=C1c2ccccc2C(=O)N1CCCN1CCN(C(c2ccc(F)cc2)c2ccc(F)cc2)CC1", "test system": "liver microsomes", "setting": "100 ng/mL", "half-life [min]": 10.2}
{"SMILES": "CONC(=O)c1cccc2c1cc(C)n2-c1nc2c(c(NCc3ccccc3)n1)CCCN2", "test system": "liver microsomes", "setting": "1 µM, pH 7.4", "half-life [min]": 13.3}
{"SMILES": "O=c1c2ccc(Oc3ccccc3OC(F)(F)F)cc2[nH]c2cc(Cl)cc(F)c12", "test system": "liver microsomes", "setting": "1 µM, pH 7.4", "half-life [min]": "> 60"}
{"SMILES": "O=c1c2cc(Cl)ccc2[nH]c(=S)n1Cc1cccnc1", "test system": "liver microsomes", "setting": "1 µM, pH 7.4", "half-life [min]": "> 186"}
{"SMILES": "O=c1c2c([nH]c3ccc(Oc4ccc(OC(F)(F)F)cc4)cc13)CCCC2", "test system": "liver microsomes", "setting": "1 µM, pH 7.4", "half-life [min]": 25.1}
{"SMILES": "COCC(=O)OCc1cc2[nH]c(=S)n(Cc3cccnc3)c(=O)c2cc1Cl", "test system": "liver microsomes", "setting": "1 µM, pH 7.4", "half-life [min]": "< 5"}
{"SMILES": "Cc1c(C)n(Cc2cccc(OC(C)(C)C(=O)O)c2)c2ccc(C(=O)N[C@@H](C)c3ccc(C(C)(C)C)cc3)cc12", "test system": "liver microsomes", "half-life [min]": "> 60"}
{"SMILES": "c1ccc(Oc2ccc(Nc3c4c(nc5ccccc35)CCC4)cc2)cc1", "test system": "liver microsomes", "setting": "0.5 µM", "half-life [min]": 57}
{"SMILES": "CCCCN(CCCC)CCCOc1ccc2c(=O)c3c([nH]c2c1)CCCC3", "test system": "liver microsomes", "setting": "1 µM, pH 7.4", "half-life [min]": 15.1}
{"SMILES": "C=CCn1c(=O)c2cnc(Nc3ccc(N4CCN(C)CC4)cc3)nc2n1-c1ccc2c(n1)[C@@](O)(CC)CC2", "test system": "hepatocytes", "half-life [min]": 93}
